Data set [1] has as its system Staphylococcus aureus. Description: Antibacterial activity against methicillin-resistant Staphylococcus aureus ATCC 33591 assessed as reduction in bacterial growth incubated for 18 hrs by broth microdilution method. As to conditions: ATCC 33591, 18 h. For orientation: Broth dilution looks for growth in wells or tubes with falling amounts of substance.
The nature of data set [2]: Hemolytic activity in human RBC assessed as hemoglobin release incubated for 1 hr. In kind it is ADME, cell-based, Erythrocyte. As to conditions: red blood cells (erythrocytes). In short, it runs like this:
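Human red blood cells washed in PBS, pelleted at 1000g for 10 min, resuspended at 5% v/v. Compound serially diluted two-fold (50 µL) and mixed with 50 µL of the RBC suspension. Incubated 1 h at 37 °C, centrifuged 10 min at 3500 rpm, supernatant diluted with PBS, hemoglobin read at 540 nm. PBS defines 0% and 0.1% Triton X-100 defines 100% hemolysis. HC50 reported.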

Data set [3] concerns Staphylococcus aureus. Description: Bactericidal activity against methicillin-resistant Staphylococcus aureus ATCC 33591 assessed as reduction in bacterial colonies formation at 12.5 ug/ml incubated for 120 min followed by dilution of the suspension and further incubation for 20 hrs on agar plate by time kill assay. In kind it is functional, organism-based. In short, it runs like this:
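Bacteria are exposed to a range of peptide concentrations and sampled at 0, 10, 20, 30, 60 and 120 min. At each time point 100 µL of suspension is taken, diluted, and plated on agar for 20 h at 37 °C. Colonies are counted and expressed as log CFU/mL versus time. Done in triplicate.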

The subject of data set [4] is Staphylococcus aureus. Description: Induction of cell membrane disruption in methicillin-resistant Staphylococcus aureus ATCC 33591 assessed as increase in PI-positive cells at 5 ug/ml incubated for 2 hrs by DAPI and PI dye based fluorescence microscopy. The class given is organism-based. A digest of the protocol:
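Mid-log MRSA is incubated at 37 °C with peptide (5 µg/mL); the methods give 4 h and the legend gives 2 h. Cells are pelleted (3000g, 15 min) and PBS-washed. They are stained with DAPI (10 µg/mL, 0 °C, 15 min, dark), washed, then stained with PI (5 µg/mL). Untreated cells serve as controls. Imaged by optical microscopy at 100×.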

Data set [5] deals with Staphylococcus aureus. The data set can be described thus: Induction of cell membrane disruption in methicillin-resistant Staphylococcus aureus ATCC 33591 assessed as increase in depolarization measured for 30 mins by DiSC3 dye based fluorescence assay. The class given is organism-based. In short, it runs like this: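 Mid-log cells are washed in 5 mM HEPES then 5 mM glucose. They are resuspended (10⁸ CFU/mL) in HEPES/glucose/KCl 1:1:1 with 2 µM DiSC3. Fluorescence (ex 622, em 670 nm) is monitored 30 min at room temperature until minimal. Peptide is then added and the fluorescence rise followed as depolarization. Three trials, each in duplicate.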

The nature of data set [6]: Selectivity index, ratio of HC50 for human RBC to MIC for methicillin-resistant Staphylococcus aureus ATCC 33591. In kind it is toxicity. As to conditions: red blood cells (erythrocytes). A digest of the protocol:
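Selectivity = HC50 / MIC. For HC50, PBS-washed human RBCs (spun 1000g, 10 min) are diluted to 5% v/v and mixed 1:1 with twofold peptide dilutions. After 1 h at 37 °C, plates are spun and the diluted supernatant is read at 540 nm. PBS sets 0% and 0.1% Triton X-100 sets 100% hemolysis. MIC is by OD600 broth microdilution, 18 h, 37 °C.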

Usually MIC stands for the least concentration at which growth counts as inhibited. As a reminder, the HC50 is the concentration that lyses half of the red blood cells.

Converted amounts (≈) assume the structure as drawn. The source made the active and inactive calls. The rule behind the calls is not given here.

As for `CCCCCCCCCCCCCCCC(=O)N[C@@H](CCCCN)C(=O)NCCN([C@@H](C)C(=O)NCCN([C@@H](C)C(=O)NCCN([C@@H](C)C(N)=O)S(=O)(=O)c1ccc(Cl)cc1)S(=O)(=O)c1ccc(Cl)cc1)S(=O)(=O)c1ccc(Cl)cc1`, the MIC in the data set on Staphylococcus aureus [1] was more than 25 µg/mL.
As for `CCCCCCCCCC(=O)N[C@@H](CCCCN)C(=O)NCCN([C@@H](C)C(N)=O)S(=O)(=O)c1ccc(Cl)cc1`, the MIC in the data set with Staphylococcus aureus [1] was more than 25 µg/mL.
On the same count and under the same terms, then `CCCCCCCCCCCCCCCC(=O)N[C@@H](CCCCN)C(=O)NCCN([C@@H](C)C(=O)NCCN([C@@H](C)C(N)=O)S(=O)(=O)c1ccc(Cl)cc1)S(=O)(=O)c1ccc(Cl)cc1`, with 10 µg/mL (≈ 10.4 µM); and `CCCCCCCCCCCCCC(=O)N[C@@H](CCCCN)C(=O)NCCN([C@@H](C)C(N)=O)S(=O)(=O)c1ccc(Cl)cc1`, with 5 µg/mL (≈ 7.76 µM).
Take `CCCCCCCCCCCC(=O)N[C@@H](CCCCN)C(=O)NCCN([C@@H](C)C(N)=O)S(=O)(=O)c1ccc(Cl)cc1`: the MIC in the data set on Staphylococcus aureus [1] stood at 5 µg/mL (≈ 8.11 µM).
Turning to `CCCCCCCCCCCCCCCC(=O)N[C@@H](CCCCN)C(=O)NCCN([C@@H](C)C(N)=O)S(=O)(=O)c1ccc(Cl)cc1`, in the data set with Staphylococcus aureus [1], the minimum inhibitory concentration (MIC) worked out at 1 µg/mL (≈ 1.49 µM). The HC50 at 1 h in data set [2] came out at 62.5 µg/mL. Also, the result in the data set with Staphylococcus aureus [3], with Staphylococcus aureus [4] and in the data set with Staphylococcus aureus [5] was Active. Further, the selectivity ratio in data set [6] came out at 62.5.
For `CCCCCCCCCCCCCCCC(=O)N[C@@H](CCCCN)C(=O)NCCN([C@@H](C)C(N)=O)S(=O)(=O)c1ccccc1`, the MIC with Staphylococcus aureus [1] worked out at 5 µg/mL (≈ 7.84 µM).
On the same count and under the same terms, in the case of `CCCCCCCCCCCCCCCC(=O)N[C@@H](CCCCN)C(=O)NCCN([C@@H](C)C(=O)NCCN([C@@H](C)C(=O)NCCN([C@@H](C)C(N)=O)S(=O)(=O)c1ccccc1)S(=O)(=O)c1ccccc1)S(=O)(=O)c1ccccc1` it was 10 µg/mL (≈ 8.72 µM).
On to `CCCCCCCCCCCCCCCC(=O)N[C@@H](CCCCN)C(=O)NCCN([C@@H](C)C(N)=O)S(=O)(=O)c1ccc(Br)cc1`, for which the MIC in the data set on Staphylococcus aureus [1] turned out to be 2 µg/mL (≈ 2.79 µM).
Still for that read-out and setting: in the case of `CCCCCCCC(=O)N[C@@H](CCCCN)C(=O)NCCN([C@@H](C)C(N)=O)S(=O)(=O)c1ccc(Cl)cc1` it was more than 25 µg/mL; in that of `CCCCCCCCCCCCCCCC(=O)N[C@@H](CCCCN)C(=O)NCCN([C@@H](C)C(=O)NCCN([C@@H](C)C(=O)NCCN([C@@H](C)C(N)=O)S(=O)(=O)c1ccc(Br)cc1)S(=O)(=O)c1ccc(Br)cc1)S(=O)(=O)c1ccc(Br)cc1`, more than 25 µg/mL.
With `CCCCCCCCCCCCCCCC(=O)N[C@@H](CCCCN)C(=O)NCCN([C@@H](C)C(=O)NCCN([C@@H](C)C(N)=O)S(=O)(=O)c1ccccc1)S(=O)(=O)c1ccccc1`, the MIC in the data set on Staphylococcus aureus [1] worked out at 2 µg/mL (≈ 2.24 µM).
For the compound `CCCCCCCCCCCCCCCC(=O)N[C@@H](CCCCN)C(=O)NCCN([C@@H](C)C(=O)NCCN([C@@H](C)C(N)=O)S(=O)(=O)c1ccc(Br)cc1)S(=O)(=O)c1ccc(Br)cc1`, the MIC with Staphylococcus aureus [1] is 5 µg/mL (≈ 4.76 µM).
